# From ChEMBL document CHEMBL1138107, “Novel non-nucleobase inhibitors of Staphylococcus aureus DNA polymerase IIIC” (Bioorg Med Chem Lett, 2006)
# Active and inactive are the calls of the source. The rule behind the calls is not given here.
# What was measured:
# [1] = molecular target: T1, DNA polymerase III PolC-type (Staphylococcus aureus) (UniProt P0C1P9); experiment: Inhibition of DNA polymerase3C from Staphylococcus aureus at 100 uM
# T1 sequence (whole entry): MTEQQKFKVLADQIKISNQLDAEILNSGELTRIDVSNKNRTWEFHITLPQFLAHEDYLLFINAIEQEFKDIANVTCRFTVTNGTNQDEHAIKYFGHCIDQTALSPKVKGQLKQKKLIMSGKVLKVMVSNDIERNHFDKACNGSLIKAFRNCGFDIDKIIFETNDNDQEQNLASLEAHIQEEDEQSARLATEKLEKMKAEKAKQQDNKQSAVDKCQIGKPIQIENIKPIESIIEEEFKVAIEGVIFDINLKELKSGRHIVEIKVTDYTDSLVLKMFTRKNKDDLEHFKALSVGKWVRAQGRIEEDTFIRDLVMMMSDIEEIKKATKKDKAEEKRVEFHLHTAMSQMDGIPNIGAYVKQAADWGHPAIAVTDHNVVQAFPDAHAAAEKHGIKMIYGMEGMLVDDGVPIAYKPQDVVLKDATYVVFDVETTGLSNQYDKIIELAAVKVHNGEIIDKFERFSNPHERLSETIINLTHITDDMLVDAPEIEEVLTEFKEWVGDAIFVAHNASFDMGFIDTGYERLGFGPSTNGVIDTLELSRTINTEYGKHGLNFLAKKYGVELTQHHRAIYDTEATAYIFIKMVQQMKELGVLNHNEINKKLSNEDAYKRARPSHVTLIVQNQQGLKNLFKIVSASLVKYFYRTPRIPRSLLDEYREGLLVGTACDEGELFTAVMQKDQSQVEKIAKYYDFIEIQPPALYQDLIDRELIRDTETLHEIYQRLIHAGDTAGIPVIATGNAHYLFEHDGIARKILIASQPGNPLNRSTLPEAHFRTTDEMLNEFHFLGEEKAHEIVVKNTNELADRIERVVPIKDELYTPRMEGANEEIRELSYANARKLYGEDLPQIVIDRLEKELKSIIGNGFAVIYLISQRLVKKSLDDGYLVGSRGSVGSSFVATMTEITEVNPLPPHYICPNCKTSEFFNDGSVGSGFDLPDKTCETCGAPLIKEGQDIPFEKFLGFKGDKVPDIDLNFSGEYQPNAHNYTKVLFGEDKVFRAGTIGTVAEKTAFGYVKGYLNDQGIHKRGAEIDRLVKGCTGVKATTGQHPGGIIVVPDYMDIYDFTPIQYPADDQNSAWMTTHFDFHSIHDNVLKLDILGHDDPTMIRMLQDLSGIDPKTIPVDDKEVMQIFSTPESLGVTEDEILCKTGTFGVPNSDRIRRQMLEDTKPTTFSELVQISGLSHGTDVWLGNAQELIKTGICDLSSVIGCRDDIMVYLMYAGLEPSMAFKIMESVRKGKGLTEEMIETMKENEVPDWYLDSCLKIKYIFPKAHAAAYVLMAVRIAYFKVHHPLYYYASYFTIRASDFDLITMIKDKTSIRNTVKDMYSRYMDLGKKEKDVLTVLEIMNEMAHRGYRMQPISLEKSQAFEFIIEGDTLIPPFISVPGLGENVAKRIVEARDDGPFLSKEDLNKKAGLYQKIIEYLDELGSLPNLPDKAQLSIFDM
# Method in brief: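 PolC oligonucleotide-primed incorporation of [³H]dTTP was run with 125 ng purified enzyme for 30 min at 37 °C. It was quenched with EDTA, filter-bound on DE81 and counted by liquid scintillation. Compounds were screened in triplicate at 10, 50 and 100.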
# Staphylococcus aureus = experiment: Antimicrobial activity against Staphylococcus aureus (RN4220); format: functional; conditions: read-out: MIC
# HeLa = experiment: Cytotoxicity against HeLa cell line by MTS assay; format: functional, cell-based; conditions: Homo sapiens
# Method in brief: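 HeLa cells (2 × 10⁴/well) in DMEM with 1% bovine growth serum were exposed to compound at 100, 50, 25 and 12.5 for 18 h at 37 °C under 5% CO₂. Viability was read as MTS reduction to formazan, by absorbance at 490 nm.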
# Hepatocyte [2] = experiment: Decrease in ATP productions in human hepatocytes at 100 uM; format: functional, cell-based
# Method in brief: (§1)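 Cryopreserved primary human hepatocytes (1 × 10⁴/well) in Krebs–Henseleit buffer were incubated with compound at 100, 50, 25 and 12.5 for 2 h at 37 °C under 5% CO₂. ATP content was then measured by luminescence after adding luciferin and luciferase.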
# [3] = molecular target: T2, DNA polymerase III PolC-type (Staphylococcus aureus, UniProt P0C1P9); experiment: Inhibition of DNA polymerase3C from Staphylococcus aureus
# T2 sequence (P0C1P9 whole entry): T1 sequence (whole entry)
# Method in brief: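 Purified PolC (125 ng) started the reaction with a double-stranded oligonucleotide substrate, dATP, dCTP, low dGTP and [³H]dTTP (1 Ci/mmol) in Tris-HCl pH 7.5 buffer with glycerol, EDTA, DTT, IgG and 8 mM MgCl₂. Incubation was 30 min at 37 °C, stopped with 20 mM EDTA, then spotted on DE81 filters, washed and counted by scintillation. IC50 came from a 12-point, roughly 2-fold serial dilution, run in triplicate.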
# Hepatocyte [4] = experiment: Cytotoxicity against human hepatocytes by measure of ATP production at 50 uM; format: functional, cell-based; method in brief: as §1
Compound,inhibition [1] [%],MIC (Staphylococcus aureus) [µg/mL],Activity (HeLa),Activity (Hepatocyte [2]),IC50 [3] [µM],Activity (Hepatocyte [4])
C=CCc1c(O)nc(Nc2ccc(C)c(CC)c2)nc1O,90,8,Not toxic,Active,,
Oc1nc(Nc2ccc3c(c2)CCC3)nc(O)c1CCCc1ccccc1,75,8,Not toxic,Active,,
Oc1nc(Nc2ccc3c(c2)CCC3)nc(O)c1CCCOc1ccccc1,74,8,Not toxic,,4,Toxic
